Test results taken from ChEMBL document CHEMBL4270636, “5'-Chloro-2,2'-dihydroxychalcone and related flavanoids as treatments for prostate cancer” (Eur J Med Chem, 2018).
Values belong to the compound of their own block, whether it stands above or below them. Calls of active or inactive are those of the source. The rule behind the calls is not given here.

Experiments:
Androgen receptor = biological target: T1, Androgen receptor (Homo sapiens, UniProt P10275); test: Antagonist activity at AR in human LNCAP cells assessed as reduction in DHT-induced transcriptional activation after 24 hrs by luciferase reporter gene assay; format: cell-based
T1 sequence (P10275 whole entry): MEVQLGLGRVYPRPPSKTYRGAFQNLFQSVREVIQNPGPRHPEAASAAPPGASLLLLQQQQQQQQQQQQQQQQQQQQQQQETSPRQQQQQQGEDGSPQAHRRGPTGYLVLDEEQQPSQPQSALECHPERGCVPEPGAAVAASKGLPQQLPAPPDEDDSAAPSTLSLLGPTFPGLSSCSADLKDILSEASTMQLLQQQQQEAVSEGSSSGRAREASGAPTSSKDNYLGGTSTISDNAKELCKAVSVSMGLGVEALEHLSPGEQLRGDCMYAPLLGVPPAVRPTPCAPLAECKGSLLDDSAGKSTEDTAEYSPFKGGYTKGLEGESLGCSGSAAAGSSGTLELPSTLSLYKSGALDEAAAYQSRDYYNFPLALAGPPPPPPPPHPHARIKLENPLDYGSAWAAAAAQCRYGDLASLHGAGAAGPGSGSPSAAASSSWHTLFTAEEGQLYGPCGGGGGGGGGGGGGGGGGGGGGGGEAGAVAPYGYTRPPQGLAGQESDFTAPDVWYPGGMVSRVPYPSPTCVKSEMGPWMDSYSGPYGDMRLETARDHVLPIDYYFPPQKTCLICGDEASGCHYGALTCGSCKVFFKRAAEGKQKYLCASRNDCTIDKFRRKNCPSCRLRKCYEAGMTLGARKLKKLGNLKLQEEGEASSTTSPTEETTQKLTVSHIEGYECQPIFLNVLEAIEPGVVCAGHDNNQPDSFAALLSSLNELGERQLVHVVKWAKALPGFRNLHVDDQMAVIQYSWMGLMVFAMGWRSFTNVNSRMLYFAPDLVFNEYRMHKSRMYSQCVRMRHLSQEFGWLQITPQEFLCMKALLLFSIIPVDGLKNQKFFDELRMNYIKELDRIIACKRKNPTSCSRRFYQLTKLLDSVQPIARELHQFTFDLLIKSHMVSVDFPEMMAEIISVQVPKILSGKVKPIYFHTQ

[1] = Antiproliferative activity against human PC3-TxR cells assessed as reduction in cell growth treated every 2 days for 4 days by hemocytometry; format: functional, cell-based
[2] = test system: Androgen receptor (Homo sapiens), P10275 [UNDEFINED MUTATION]; test: Antagonist activity at AR V7 mutant (unknown origin) expressed in human PC3 cells assessed as reduction in DHT-induced transcriptional activation after 24 hrs by luciferase reporter gene assay; format: cell-based
Method in brief: (§1)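 PC-3 cells (AR-negative) co-transfected with wild-type or AR-V7 expression vector plus PSA promoter-luciferase reporter (pGL3PSAp-5.8, 0.5 ug/well); seeded 50,000/well, transfected after 24 h, treated with compounds ± 1 nM DHT for 24 h from 24 h post-transfection; lysed cells read for luciferase activity by luminometer.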

LNCaP [3] = test: Antiproliferative activity against human LNCAP cells assessed as reduction in cell growth treated every 2 days for 4 days by hemocytometry; format: functional, cell-based
PC-3 [4] = test: Antiproliferative activity against human PC3 cells assessed as reduction in cell growth treated every 2 days for 4 days by hemocytometry; format: functional, cell-based
PC-3 [5] = test: Cell cycle arrest in human PC3 cells assessed as accumulation at Sub-G1 phase at 2 times IC50 after 24 to 48 hrs by propidium iodide staining based flow cytometry; format: functional
DU-145 = test: Antiproliferative activity against human DU145 cells assessed as reduction in cell growth treated every 2 days for 4 days by hemocytometry; format: functional, cell-based
LNCaP [6] = test: Antiproliferative activity against human LNCAP cells assessed as reduction in cell growth at 10 uM treated every 2 days for 4 days by hemocytometry; format: functional, cell-based
A549 [7] = test: Cell cycle arrest in human A549 cells assessed as accumulation at Sub-G1 phase at 3 times IC50 after 24 to 48 hrs by propidium iodide staining based flow cytometry; format: functional
[8] = biological target: T2, Androgen receptor (Homo sapiens) (UniProt P10275); test: Antagonist activity at AR in human LNCAP cells assessed as reduction in DHT-induced cell growth at 1 to 3 uM treated for every 2 days for 4 days by hemocytometry; format: cell-based
T2 sequence (whole entry): T1 sequence (P10275 whole entry)

KB = test: Antiproliferative activity against human KB cells assessed as reduction in cell growth after 72 hrs by sulforhodamine B assay
Homo sapiens = organism: Homo sapiens; test: Antiproliferative activity against human LNCaP-SF cells assessed as reduction in cell growth at 10 uM treated every 2 days for 4 days by hemocytometry; format: functional, cell-based
Method in brief: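 LNCaP-SF castration-resistant subline cultured 4 days with compound at stated concentrations, with or without 0.1 nM DHT; growth assessed by cell counting.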

[9] = biological target: T2, Androgen receptor (Homo sapiens); test: Antagonist activity at AR (unknown origin) expressed in human PC3 cells assessed as reduction in DHT-induced transcriptional activation at 3 to 10 uM after 24 hrs by luciferase reporter gene assay; format: cell-based; method in brief: as §1
PC-3 [10] = test: Antitumor activity against human PC3 cells xenografted in C.B-17 SCID mouse assessed as tumor growth inhibition at 30 mg/kg, ip administered every 4 days measured during compound dosing; format: functional, organism-based
Method in brief: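 Male C.B-17 scid mice (purchased at 7 weeks) given 2.0×10⁶ PC-3 cells in 50% matrigel subcutaneously on dorsal side at 8 weeks; at ~50 mm³ tumor, randomized into groups of 5, dosing from second day at 30 mg/kg i.p. every 4 days; tumor volume and body weight followed; mean ± SD.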

MDA-MB-231 = test: Antiproliferative activity against human MDA-MB-231 cells assessed as reduction in cell growth after 72 hrs by sulforhodamine B assay; format: functional, cell-based; conditions: MDA-MB-231, 72 h
MCF7 = test: Antiproliferative activity against human MCF7 cells assessed as reduction in cell growth after 72 hrs by sulforhodamine B assay; conditions: MCF7, 72 h
[11] = Antiproliferative activity against human DU145/TxR/CxR cells assessed as reduction in cell growth treated every 2 days for 4 days by hemocytometry; format: functional, cell-based; conditions: DU-145
A549 [12] = test: Cell cycle arrest in human A549 cells assessed as accumulation at G2/M phase at 3 times IC50 after 24 to 48 hrs by propidium iodide staining based flow cytometry; format: functional
A549 [13] = test: Antiproliferative activity against human A549 cells assessed as reduction in cell growth after 72 hrs by sulforhodamine B assay; conditions: A549, 72 h
[14] = Antiproliferative activity against human PC3/TxR/CxR cells assessed as reduction in cell growth treated every 2 days for 4 days by hemocytometry; format: functional, cell-based
[15] = Antiproliferative activity against human DU145-TxR cells assessed as reduction in cell growth treated every 2 days for 4 days by hemocytometry; format: functional, cell-based
[16] = Antiproliferative activity against human KBVIN cells assessed as reduction in cell growth after 72 hrs by sulforhodamine B assay; format: functional, cell-based
PC-3 [17] = test: Cell cycle arrest in human PC3 cells assessed as accumulation at G2/M phase at 200 nM after 24 hrs by propidium iodide staining based flow cytometry; format: functional

Structure (SMILES): CCOc1ccccc1/C=C/C(=O)c1cc(Br)ccc1O
- IC50 (Androgen receptor): 5.27 µM

Structure (SMILES): COCOc1ccccc1/C=C/C(=O)c1cc(F)ccc1O
- IC50 (Androgen receptor): > 10 µM

Structure (SMILES): COc1ccc(/C=C/C(=O)c2cc(Cl)ccc2O)cc1OC
- IC50 (Androgen receptor): 5.25 µM

Structure (SMILES): COc1ccc(/C=C\c2cc(OC)c(OC)c(OC)c2)cc1O
- Activity (PC-3 [17]): Active

Structure (SMILES): COc1cc(/C=C/C(=O)c2cc(Cl)ccc2O)ccc1O
- IC50 (Androgen receptor): 5.95 µM

Structure (SMILES): COc1ccccc1/C=C/C(=O)c1cc(Cl)ccc1O
- IC50 (Androgen receptor): > 10 µM

Structure (SMILES): COc1ccc2c(c1)C(=O)CC(c1ccccc1OC)O2 (stereo unspecified)
- IC50 (Androgen receptor): > 10 µM

Structure (SMILES): COc1ccc2c(c1)OC(c1ccccc1O)CC2=O (stereo unspecified)
- IC50 (Androgen receptor): > 10 µM

More lines, main results first:

- IC50 (Androgen receptor): 4.26 µM
Structure (SMILES): O=C1CC(c2ccccc2O)Oc2ccc(I)cc21 (stereo unspecified)

- IC50 (Androgen receptor): 2.87 µM
Structure (SMILES): O=C(/C=C/c1ccccc1O)c1cc(Br)cc(Br)c1O

- IC50 (Androgen receptor): 2.73 µM
Structure (SMILES): O=C1CC(c2ccccc2O)Oc2ccc(O)cc21 (stereo unspecified)

- IC50 (Androgen receptor): 1.68 µM
Structure (SMILES): O=C1CC(c2ccccc2O)Oc2ccc(Cl)cc21 (stereo unspecified)

- inhibition [2]: Dose-dependent effect
- IC50 (LNCaP [3]): 4.96 µM
- IC50 (PC-3 [4]): 1.84 µM
- IC50 (Androgen receptor): < 1 µM
- IC50 (DU-145): 6.13 µM
- Activity [8]: Active
- IC50 (KB): 16.2 µM
- inhibition [9]: Active
- IC50 (MDA-MB-231): 9.7 µM
- IC50 (MCF7): 14.1 µM
- IC50 (A549 [13]): 8.5 µM
Structure (SMILES): COc1ccccc1/C=C/C(=O)c1cc(Br)ccc1O
- IC50 [1]: 3.76 µM
- Activity (PC-3 [5]): Active
- Activity (LNCaP [6]): Active
- Activity (A549 [7]): inactive
- Activity (Homo sapiens): Active
- TGI (PC-3 [10]): inactive
- IC50 [11]: 5.16 µM
- Activity (A549 [12]): Active
- IC50 [14]: 3.73 µM
- IC50 [15]: 4.47 µM
- IC50 [16]: 11.1 µM

- IC50 (Androgen receptor): 4.36 µM
Structure (SMILES): O=C(/C=C/c1ccc2c(c1)OCO2)c1cc(Cl)ccc1O

- IC50 (Androgen receptor): 3.96 µM
Structure (SMILES): CCCOc1ccccc1/C=C/C(=O)c1cc(Br)ccc1O

- IC50 (LNCaP [3]): 7.25 µM
- IC50 (PC-3 [4]): 7.33 µM
- IC50 (Androgen receptor): < 1 µM
- IC50 (DU-145): > 10 µM
Structure (SMILES): COc1ccc(O)c(C(=O)/C=C/c2ccccc2OC)c1

- IC50 (Androgen receptor): 3.5 µM
Structure (SMILES): COc1ccccc1/C=C/C(=O)c1ccccc1O
